# From PubChem BioAssay
# This is a sample that favours compounds with a hit; in the whole collection about 1.7% have one here.
# Runt-CBFb FRET = Runt domain-CBFb interaction inhibition. Q01196+Q13951. Cerulean-Runt/Venus-CBFb FRET ratio 530/480, 1 h. inhibition, % at 20 µM. 220,000 compounds, 0.46% hits. AID 1496;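 active = inhibition over about 50% at 20 µM in the single-dose screen, limit read from the data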;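 note: 0% = DMSO wells and 100% = excess unlabeled CBFb competitor control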
# Target sequence (Q01196 whole entry, looked up, the tested form may be a part): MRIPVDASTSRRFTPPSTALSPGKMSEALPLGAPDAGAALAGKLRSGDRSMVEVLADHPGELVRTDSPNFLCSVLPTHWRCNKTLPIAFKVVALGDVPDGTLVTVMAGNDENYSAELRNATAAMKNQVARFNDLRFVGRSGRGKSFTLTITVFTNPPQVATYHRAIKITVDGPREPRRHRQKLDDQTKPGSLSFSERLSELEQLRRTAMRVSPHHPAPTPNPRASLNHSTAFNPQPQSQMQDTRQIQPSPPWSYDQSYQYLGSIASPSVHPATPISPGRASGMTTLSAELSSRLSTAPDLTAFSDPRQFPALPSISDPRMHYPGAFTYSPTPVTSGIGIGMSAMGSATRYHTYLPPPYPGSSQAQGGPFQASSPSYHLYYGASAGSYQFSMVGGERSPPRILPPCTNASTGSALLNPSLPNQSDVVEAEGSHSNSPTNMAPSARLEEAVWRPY
# Target sequence (Q13951 whole entry, looked up, the tested form may be a part): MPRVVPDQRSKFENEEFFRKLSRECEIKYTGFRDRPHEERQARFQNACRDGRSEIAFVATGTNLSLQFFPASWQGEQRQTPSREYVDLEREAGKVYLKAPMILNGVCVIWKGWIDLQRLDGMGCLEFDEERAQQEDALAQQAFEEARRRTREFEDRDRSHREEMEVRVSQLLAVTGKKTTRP
#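 Assay system: Cerulean-tagged RUNX1 Runt domain (FRET donor) fusion protein / Amount: 100 nM each of Venus-CBFb and Cerulean-Runt domain / Medium: Tris buffer pH 7.5 with salts and BSA / Also added: Venus-CBFb 100 nM / Schedule: 1 h complex formation plus 1 h compound treatment, room temperature / Signal: FRET fluorescence / Read-out: loss of energy transfer signal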
# Vif imaging = HIV Vif inhibition; HEK293T cells, Vif self-association by quenched fluorescence, imaging, 24 h; inhibition, % at 7.49 µM; 340,000 compounds, 0.35% hits; AID 602346; in the data active = inhibition above about 50%, passing the limit was not always enough; inconclusive = no clear call, values can overlap the other calls; inactive = below about 31%
# RanGTP-Impb inh = disruptors of Ran-importin-beta complex formation – biochemical, FRET, CFP-Ran, YFP-importin-beta, homogeneous, primary screen; 300,000 compounds, 1.1% hits; cell-free CFP-Ran/YFP-importin-beta FRET ratio; inhibition, % (test concentration not listed);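 active = more than half of the replicate wells show a fall in the fluorescence ratio signal beyond about 16%, limit read from the data, passing the limit was not always enough; inconclusive = exactly half of the replicate wells pass the set limit; inactive = fewer than half of replicates pass the limit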;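 note: 0% = DMSO wells and 100% = Ran loaded with GDP instead of GTP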
# Runt-SMMHC FRET = inhibitors of human RUNX1 Runt domain binding to CBFb-SMMHC. Cerulean-Runt/Venus-CBFb-SMMHC FRET ratio 530/480, 1 h. inhibition, % at 20 µM. 220,000 compounds, 0.74% hits;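 active = mean inhibition across duplicate retests at 20 µM reaching about 50%, limit read from the data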;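 note: 0% = DMSO wells and 100% = wells with excess untagged CBFb-SMMHC; inhibitors lower the FRET ratio by blocking Runt binding to CBFb-SMMHC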
# Rce1 inh = inhibitors of yeast Ras-converting enzyme; 290,000 compounds, 0.27% hits; calls only; Q03530; AID 2563; yeast membranes, quenched prenylated peptide cleavage fluorescence;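 active = fall in fluorescence gain of 50% or more versus controls, with final raw signal at or below 3038400; inconclusive = same 50% fall but final raw signal above 3038400; inactive = fall in fluorescence gain under 50%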;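 note: plate controls were neutral control wells for no effect and wells lacking membranes for full effect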
# YIC FRET counter = counter-screen for RanGTP-importin-beta inhibitors: YIC FRET probe; shares compounds with RanGTP-Impb inh; Purified YIC probe, intramolecular FRET ratio YFP/CFP; IC50, µM; 1,000 compounds, 40% hits; AID 435026;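 active = fitted half-maximal inhibitory concentration no more than tenfold above the top dose tested; inconclusive = flat fit with 30 to 70% activity, or poor fit; inactive = half-maximal concentration beyond tenfold above the top dose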
# Numbers without * were called inactive; i = inactive; ? = inconclusive; nt = no result shown; + = active, no number.
SMILES,Runt-CBFb FRET,Vif imaging,RanGTP-Impb inh,Runt-SMMHC FRET,Rce1 inh,YIC FRET counter
CC(C)c1ccccc1NC(=S)NCC1(N(C)C)CCCCC1,nt,5.0,1.6,nt,i,nt
Cc1cc(C)c2c(N)c(C(=O)NN3CC(=O)N(c4ccccc4F)CC3=O)sc2n1,6.0,18.9,16.4*,8.1,i,>50
O=[N+]([O-])c1cccc(-c2cn3ccccc3n2)c1,0.0,-12.4,2.1,-0.6,i,nt
Nc1c(Cl)cc(C2=NCCn3c2c2ccc(C(F)(F)F)cc2[n+]3[O-])cc1Cl,nt,-2.5,-1.6,nt,i,nt
O=C(COC(=O)c1ccc2ccccc2c1)NCCCc1ccccc1,-2.1,-6.3,16.6*,1.1,i,>50
CCc1nc2ccccc2c(=O)n1/N=C/c1ccc(OC)cc1,nt,-8.8,-1.9,nt,i,nt
CN1CCCC1CCNc1ccc2sc3ccccc3c(=O)c2c1 (stereo unspecified),nt,nt,-193.3,nt,i,nt
COc1cccc(C2c3cc4c(cc3OC(NNC(N)=O)C2C)OCO4)c1O (stereo unspecified),nt,-4.3,nt,nt,nt,nt
CCc1ccccc1NC(=O)c1cc(S(=O)(=O)N2CCCC2)c[nH]1,nt,13.8,-2.6,nt,i,nt
Cc1noc(C)c1NC(=O)N(C)C[C@@H]1Oc2ccc(N(C)C)cc2CC(=O)N([C@H](C)CO)C[C@H]1C,nt,nt,nt,nt,nt,>50
O=c1[nH]c2ccccc2n1CCC1CCCCC1,-0.9,-7.9,7.6,-1.2,i,nt
Cc1ccc(-c2c(C(=O)N/N=C/c3cccs3)nnn2-c2nonc2N)cc1,nt,15.1,?,nt,i,nt
CCN(CC)S(=O)(=O)c1ccc2oc(C(=O)NCCCN3CCOCC3)c(C)c2c1,-0.3,-4.4,17.0*,-0.4,i,>50
COc1ccc(NC2=CC(=O)CC(c3ccccc3)C2)c(OC)c1 (stereo unspecified),nt,11.2,?,-5.5,i,nt
Cc1ccc2cc(C#N)c(N3CCCC3)nc2c1C,17.9,28.4,26.1*,53.3*,nt,5.28*
COc1ccc(Cl)cc1NS(=O)(=O)c1cc(Cl)ccc1OC,0.8,9.2,-1.3,-5.0,i,nt
COc1ccc(C2C(C#N)=C(N)Oc3cc4c(cc32)OCO4)cc1 (stereo unspecified),12.6,-1.0,25.0*,9.8,i,>50
Cc1ccccc1-c1nnc(NC(=O)c2ccc(N3C(=O)CCC3=O)cc2)s1,-0.6,0.0,-2.2,-3.7,i,nt
COc1ccc(-n2c(N)c(C(=O)NCc3ccco3)c3nc4ccccc4nc32)c(OC)c1,40.0,32.4,32.6*,95.3*,+,19.4*
COc1ccc([N+](=O)[O-])cc1NC(=O)CSc1ncccn1,1.5,-1.5,19.7*,-1.3,i,>50
COc1ccc(NC(=O)CC2SC(=NCC3CCCO3)NC2=O)cc1 (stereo unspecified),-1.6,-27.0,5.4,4.0,i,nt
O=C(O)c1cn(Cc2cccnc2)c(=O)c2ccccc12,-1.0,nt,17.6*,1.4,i,>50
Cc1[nH]c2ccc(F)cc2c1CCN(Cc1cccnc1)C(=S)Nc1cccc(F)c1,-0.7,0.3,3.6,1.9,i,nt
O=C(O)COc1ccc(F)cc1Br,1.1,-6.0,25.5*,-0.5,i,>50
O=c1cc(N2CCN(Cc3ccccc3)CC2)[nH]c(=O)n1-c1ccc(Br)cc1,3.2,9.6,31.1*,0.0,i,>50
SMILES,Runt-CBFb FRET,Vif imaging,RanGTP-Impb inh,Runt-SMMHC FRET,Rce1 inh,YIC FRET counter
COc1ccc2ccc(=O)oc2c1,1.2,-2.6,?,-0.5,i,nt
Cc1cccc(/C=N/c2sc3c(c2C#N)CCN(Cc2ccccc2)C3)c1O,30.7,9.1,36.4*,125.5*,i,>50
CCCCCN(C(=O)CN(C)Cc1ccc(OC)cc1OC)c1c(N)n(CCCC)c(=O)[nH]c1=O,2.3,-1.2,19.6*,3.9,i,>50
COc1cc(-c2ccc3c(=O)c4ccccc4sc3c2)cc(OC)c1OC,nt,-0.6,nt,nt,nt,nt
CS(=O)(=O)c1nsc2nc(=O)c(/C=C3\C=Nc4ccccc43)c(N)n12,29.2,-13.1,25.0*,73.0*,i,20.1*
COc1ccc(C(=O)Oc2c(CN3CCOCC3)cc(Cl)c3cccnc23)cc1OC,nt,nt,3.3,nt,i,nt
COC(=O)c1cc(=O)n2c(sc3ccccc32)c1C#N,66.3*,-0.3,44.8*,88.1*,nt,4.11*
COc1ccccc1/C=C/c1nc(C#N)c(N(C)C)o1,nt,3.9,27.9*,nt,i,13.1*
O=C(/C=C/c1ccc[nH]1)c1ccccc1,25.1,-1.4,22.8*,11.1,i,31.6*
N#CC1=C(N)Oc2cc(O)ccc2C1c1ccncc1 (stereo unspecified),-38.4,2.7,-28.2,-109.1,i,nt
O=C(O)c1ccccc1P(=O)(c1ccccc1)c1ccccc1,0.9,-1.1,15.7*,-1.4,i,>50
O=C(/C=C/c1ccc[nH]1)c1ccc(F)cc1,27.6,2.0,28.1*,2.7,i,24.8*
Cc1noc(C)c1S(=O)(=O)Nc1ccc2c(c1)C(=O)N([C@H](C)CO)C[C@H](C)[C@@H](CN(C)C(=O)NC1CCCCC1)O2,nt,-29.2,nt,nt,nt,nt
CCCCCCSc1cc(-c2nc3cnccn3c2NCCCC)ccc1OC,nt,3.4,nt,nt,nt,nt
CN(C)S(=O)(=O)c1ccc(N2CCCC2)c(C(=O)NC(c2ccccc2)c2ccccc2)c1,-1.5,7.5,19.1*,-5.0,i,>50
O=[N+]([O-])c1cc(C(F)(F)F)ccc1NCC1CCCO1 (stereo unspecified),nt,4.3,-5.8,nt,i,nt
Cn1c(/C=C/c2ccccc2)nc2ccccc21,-0.3,16.2,0.5,4.3,?,nt
CCn1ccnc1CN(C)C(=O)C1CCC(=O)N(Cc2cccc(C(F)(F)F)c2)C1 (stereo unspecified),nt,6.5,5.9,nt,i,nt
Cn1cnc(S(=O)(=O)NCc2ccc(Br)cc2)c1,nt,4.2,0.1,nt,i,nt
COc1ccc(/C=N/n2cncn2)cc1Cn1cc([N+](=O)[O-])cn1,-0.8,13.9,0.0,7.7,i,nt
CCOc1ccccc1NC1=CC(=O)CC(c2ccccc2)C1 (stereo unspecified),-2.4,15.6,24.4*,-8.4,i,>50
Cc1cccc(-c2nnc(NC(=O)c3ccc(N4C(=O)CCC4=O)cc3)s2)c1,-2.2,-7.7,17.0*,-1.8,i,>50
COc1cc(NC(=S)NC(C)(C)C)c(OC)cc1Cl,5.0,-3.7,10.6,-3.9,nt,nt
CC(=O)Nc1cc2ccccc2oc1=O,-0.4,?,2.0,1.5,i,nt
CN(C)c1ccc(/C=C(\NC(=O)c2ccccc2)C(=O)NCc2ccncc2)cc1,nt,2.5,23.4*,nt,i,>50
CCNC(=S)N(Cc1cc2cc(C)c(C)cc2[nH]c1=O)C1CCCC1,nt,-4.6,1.6,nt,i,nt
